Results pooled from the literature.
Protocols differ between the studies behind these lines.
Target: Tyrosine-protein kinase ABL2 (ABL2, Homo sapiens, UniProt P42684)

| SMILES | effect on | technique | tested at | remaining binding [%] |
| --- | --- | --- | --- | --- |
| COc1ncc2cc3ccccc3nc2c1C#N | cell-free assay | competition with immobilised ligand | 5 µM | 96 |
| CC1CCCN1c1nccc(-c2cnn3ncccc23)n1 (stereo not drawn) | binding | – | 1 µM | 100 |
| Cc1c(-c2ccccc2)oc2c(C(=O)OCCN3CCCCC3)cccc2c1=O | cell-free assay | competition with immobilised ligand | 10 µM | 94 |
| CS(=O)(=O)c1cc(C2(NC(=O)c3cncc4c3cnn4-c3ccc(F)cc3)CC2)ccn1 | cell-free assay | competition with immobilised ligand | 1 µM | 95 |
| Nc1ncc2c(n1)-c1c([nH]c3ccc(C#CC4CC4)cc13)CCCC2 | binding | competition with immobilised ligand | 1 µM | 86 |
| O=C(c1ccc(Nc2nccc(-c3cc4ccccc4s3)n2)cc1)N1CCC(N2CCCC2)CC1 | binding | competition with immobilised ligand | 1 µM | 77 |
| c1cncc(-c2cccc(Nc3nccc(NC4CCCCC4)n3)c2)c1 | binding | competition with immobilised ligand | 10 µM | 56 |
| CNC(=O)c1cc(Oc2ccc(NC(=O)Nc3ccc(Cl)c(C(F)(F)F)c3)cc2)ccn1 | cell-free assay | competition with immobilised ligand | 0.1 µM | 97 |
| Cc1nc(Cc2cccc(C(F)(F)F)c2)sc1-c1ccc(C(N)=O)nc1 | cell-free assay | competition with immobilised ligand | 1 µM | 100 |
| CCN(CC)CCNC(=O)c1c(C)[nH]c(/C=C2\C(=O)Nc3ccc(F)cc32)c1C | cell-free assay | competition with immobilised ligand | 10 µM | 51 |
| c1cnn2ncc(-c3ccnc(N4CCC45COC5)n3)c2c1 | binding | – | 1 µM | 87 |
| CNC(=O)[C@@H]1CC[C@@H](n2c(-c3ccc4cnccc4c3)nc3ccc(C(=O)NCc4cccc(C(N)=O)c4)cc32)C1 | binding | competition with immobilised ligand | 1 µM | 98 |
| Cn1nc(C(F)(F)F)cc1-c1cnc(N2CCc3cc(S(=O)(=O)Nc4c(F)cc(Cl)cc4F)cc(N4CCCC4=O)c32)nc1 | cell-free assay | competition with immobilised ligand | 1 µM | 100 |
| COC(=O)Nc1nc2cc(C(=O)c3ccccc3)ccc2[nH]1 | cell-free assay | competition with immobilised ligand | 0.1 µM | 100 |
| O=C(Nc1cccnn1)N1CC(C/C=C/c2cncc(Oc3ccc(C(F)(F)F)cn3)n2)C1 | cell-free assay | competition with immobilised ligand | 1 µM | 100 |
| Cc1cnn2ncc(-c3ccnc(N(C)C)n3)c2c1 | binding | – | 1 µM | 100 |
| COc1cccc(CNC(=O)c2nc3scc(COCc4ccc(C(=O)O)cc4)c3c(=O)[nH]2)c1 | cell-free assay | competition with immobilised ligand | 1 µM | 82.2 |
| CN(c1nccc(-c2cnn3ncccc23)n1)C1CC1 | binding | – | 1 µM | 99 |
| N#Cc1ccc(Nc2ccc3[nH]c(=O)[nH]c3c2)c(Cl)c1 | cell-free assay | competition with immobilised ligand | 1 µM | 93 |
| CCN(CC)Cc1cc(Nc2ccnc3cc(Cl)ccc23)ccc1O | cell-free assay | competition with immobilised ligand | 0.1 µM | 97 |
| CC(C)(O)c1cncc(-c2nc3ccc(F)cc3n2C2CC2)c1 | cell-free assay | competition with immobilised ligand | 1 µM | 100 |
| CS(=O)(=O)CCNCc1ccc(-c2ccc3ncnc(Nc4ccc(OCc5cccc(F)c5)c(Cl)c4)c3c2)o1 | cell-free assay | competition with immobilised ligand | 10 µM | 100 |
| O=C(NCC1CCOCC1)c1n[nH]cc1NC(=O)c1c(F)cccc1F | binding | competition with immobilised ligand | 1 µM | 100 |
| Cc1cnc(Nc2ccc(C(=O)N3CCC(N4CCCC4)CC3)cc2)nc1-c1cc2ccccc2s1 | binding | competition with immobilised ligand | 1 µM | 43 |
| N[C@@H]1CCN(c2nccc(-c3cnn4ncccc34)n2)C1 | binding | – | 1 µM | 96 |
| COc1cc2ncnc(Nc3ccc(F)c(Cl)c3)c2cc1OCCCN1CCOCC1 | cell-free assay | competition with immobilised ligand | 0.1 µM | 100 |
| C[C@H]1CCN(c2nccc(-c3cnn4ncccc34)n2)C1 | binding | – | 1 µM | 78 |
| FC(F)(F)Oc1cccc(-c2cnc3ccc(-c4ccncc4)nn23)c1 | cell-free assay | competition with immobilised ligand | 5 µM | 76 |
| N#CC1(c2ccccn2)CCN(Cc2cc(C(=O)N3CCCC3)c(=O)n3ccccc23)CC1 | cell-free assay | competition with immobilised ligand | 1 µM | 100 |
| CN1CC[C@H](c2c(O)cc(O)c3c(=O)cc(-c4ccccc4Cl)oc23)[C@H](O)C1 | cell-free assay | competition with immobilised ligand | 10 µM | 80 |
